Here are results for 1 compound from article PMC7327769 (Asian Journal of Pharmaceutical Sciences, 2019).

Data set [1] in a line: Solubility testing of saquinavir in oils, surfactants, and co-surfactants. The note with it: 20 °C, 24 h. The data set is classed as physicochemical. The method in brief: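 Excess test compound added to each neat excipient and stirred magnetically. Content quantified by HPLC with UV detection at 240 nm (retention 3.8 min). Expressed as mg/g, mean ± standard deviation.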
The conditions of data set [2]: after oral administration to HIV-infected patients; cited from earlier work.

With `CC(C)(C)NC(=O)[C@@H]1C[C@@H]2CCCC[C@@H]2CN1C[C@@H](O)[C@H](Cc1ccccc1)NC(=O)[C@H](CC(N)=O)NC(=O)c1ccc2ccccc2n1` [saquinavir, Saquinavir], the Solubility of saquinavir in data set [1] (in Capryol 90 (oil)) was found to be 145 ± 12.6 mg/g; in data set [1] (in Cremophor® EL (surfactant)), 55 ± 5.0 mg/g; in data set [1] (in Labrafac® CM10 (oil)) it was 57 ± 4.2 mg/g; in data set [1] (in Labrasol® (surfactant)) it was 105 ± 5.0 mg/g; in data set [1] (in PEG 400 (co-surfactant)) it was 40 ± 3.4 mg/g; in data set [1] (in Propylene glycol (co-surfactant)), 228 ± 19.5 mg/g. For the same compound, the Solubility of saquinavir was determined as 158 ± 17.8 mg/g in data set [1] (in Transcutol® HP (co-surfactant)), 1.9 ± 0.4 mg/g in data set [1] (in Triglyceride (oil)), 37 ± 4.3 mg/g in data set [1] (in Tween® 80 (surfactant)) and 2.2 ± 0.3 mg/g in data set [1] (in Water (aqueous phase)). Besides, the “time of the highest saquinavir concentration in plasma” value in data set [2] is 2 to 4 h.
